These results are taken from ChEMBL document CHEMBL4152296, “Synthesis, biological evaluation and molecular modeling of novel azaspiro dihydrotriazines as influenza virus inhibitors targeting the host factor dihydrofolate reductase (DHFR)” (Eur J Med Chem, 2018).

As a reminder, the EC50 is the midpoint of the concentration-response curve. One may read the Ki as a measure of affinity in units of concentration, obtained from inhibition or displacement. Usually CC50 stands for the concentration giving 50% cytotoxicity.

The subject of one series is Punta Toro virus. Description: Antiviral activity against Punta Toro virus infected in African green monkey Vero cells assessed as inhibition of virus-induced cytopathic effect after 3 to 6 days by MTS assay. The series is classed as functional, organism-based. (In general: Protection from cytopathic effect is a common read-out in antiviral testing.)
For series [1], the system named is Influenza B virus. Description: Potency index, ratio of ribavirin EC50 to compound EC50 for Influenza B virus B/Ned/537/05 infected in MDCK cells. It counts as functional.
Another series deals with Coxsackievirus B4. Kind of series: Antiviral activity against Coxsackie B4 virus infected in human HeLa cells assessed as inhibition of virus-induced cytopathic effect after 3 to 6 days by MTS assay. The series is classed as functional, organism-based.
The test system of series [2] is Vesicular stomatitis virus. Kind of series: Antiviral activity against Vesicular stomatitis virus infected in human HEL299 cells assessed as inhibition of virus-induced cytopathic effect after 3 to 6 days by MTS assay. It counts as functional, organism-based.
In another series the test system is Vero. Kind of series: Cytotoxicity against African green monkey Vero cells assessed as reduction in cell viability measured after 3 to 6 days by MTS assay. The series is classed as cell-based. Particulars: chlorocebus sabaeus.
A further series deals with Human respirovirus 3. Description: Antiviral activity against Parainfluenza virus 3 infected in African green monkey Vero cells assessed as inhibition of virus-induced cytopathic effect after 3 to 6 days by MTS assay. The series is classed as functional, organism-based.
The subject of another series is Vaccinia virus. Kind of series: Antiviral activity against Vaccinia virus infected in human HEL299 cells assessed as inhibition of virus-induced cytopathic effect after 3 to 6 days by MTS assay. Particulars: Orthopoxvirus vaccinia. It counts as functional, organism-based.
In series [3] the test system is Mammalian orthoreovirus 1. Kind of series: Antiviral activity against Reovirus-1 infected in African green monkey Vero cells assessed as inhibition of virus-induced cytopathic effect after 3 to 6 days by MTS assay. The series is classed as functional, organism-based.
Series [4] relates to Influenza B virus. Description: Antiviral activity against Influenza B virus B/Ned/537/05 infected in MDCK cells assessed as protection against virus-induced reduction in cell viability after 3 to 6 days by MTS assay. It counts as functional, organism-based. Particulars: B/Ned/537/05, MDCK. The procedure, abridged:
(§1)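 MDCK cells seeded at 9000/well and infected one day later (semiconfluent) with 100 CCID50 virus. Medium was FCS-free Ultra MDCK with 2 μg/mL TPCK-trypsin. Serial five-fold compound dilutions (top 100 μM) were added with the virus, followed by 3–6 days at 35 °C. MTS read-out gave % protection versus virus and mock controls. EC50 was interpolated from semi-log curves; mean of two or three experiments.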
A general note: Tetrazolium dyes change colour on reduction, which living cells bring about.

The test system of a further series is Human alphaherpesvirus 1. Description: Antiviral activity against Herpes simplex virus type 1 infected in human HEL299 cells assessed as inhibition of virus-induced cytopathic effect after 3 to 6 days by MTS assay. The series is classed as functional, organism-based.
The test system of series [5] is Respiratory syncytial virus. Kind of series: Potency index, ratio of ribavirin EC50 to compound EC50 for Respiratory syncytial virus Long infected in human HeLa cells. The series is classed as functional.
Series [6] is described as follows: Cytotoxicity against human HeLa cells assessed as alterations in normal cell morphology measured after 3 to 6 days by microscopic analysis. It counts as cell-based. An outline of the steps:
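Mock-infected HeLa cultures in 2% FCS medium received serial five-fold dilutions […] for 3–6 days at 37 °C. MCC was the lowest concentration giving microscopically visible minimal change in cell morphology (rounding, shrinking, lysis).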

The test system of a further series is Yellow fever virus. Kind of series: Antiviral activity against Yellow fever virus infected in African green monkey Vero cells assessed as inhibition of virus-induced cytopathic effect after 3 to 6 days by MTS assay. It counts as functional, organism-based.
Another series has as its system Sindbis virus. Kind of series: Antiviral activity against Sindbis virus infected in African green monkey Vero cells assessed as inhibition of virus-induced cytopathic effect after 3 to 6 days by MTS assay. The series is classed as functional, organism-based.
Series [7] in a line: Cytotoxicity against MDCK cells assessed as alterations in normal cell morphology measured after 3 to 6 days by microscopic analysis. The series is classed as cell-based, Canis lupus familiaris. Particulars: dog. An outline of the steps: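 Uninfected MDCK cultures in FCS-free Ultra MDCK medium with trypsin received five-fold compound dilutions (up to […]) for 3–6 days at 35 °C. Microscopy scored morphology, and MCC was taken as the lowest concentration causing minimal rounding, shrinking or lysis.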

Another series relates to Human adenovirus 2. Description: Antiviral activity against Human adenovirus type 2 infected in human HEL299 cells assessed as inhibition of virus-induced cytopathic effect after 3 to 6 days by MTS assay. The series is classed as functional, organism-based.
The test system of series [8] is Respiratory syncytial virus. Kind of series: Antiviral activity against Respiratory syncytial virus Long infected in human HeLa cells assessed as inhibition of virus-induced cytopathic effect after 3 to 6 days by MTS based microscopy. It counts as functional, organism-based.
The test system of a further series is Human coronavirus 229E. Description: Antiviral activity against Human coronavirus 229E infected in human HEL299 cells assessed as inhibition of virus-induced cytopathic effect after 3 to 6 days by MTS assay. It counts as functional, organism-based.
For series [9], the system named is Human immunodeficiency virus. Description: Antiviral activity against HIV. It counts as functional, organism-based.
Series [10] can be described thus: Selectivity index, ratio of MCC for human HeLa cells to EC50 for Respiratory syncytial virus Long infected in human HeLa cells. It counts as toxicity, cell-based. Particulars: read-out: Selectivity Index. The procedure, abridged: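 Selectivity index for RSV Long in HeLa was calculated as microscopic MCC divided by CPE-based microscopic EC50 from parallel infected and mock-infected cultures.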

The next series has as its system Human alphaherpesvirus 2. Description: Antiviral activity against Herpes simplex virus type 2 infected in human HEL299 cells assessed as inhibition of virus-induced cytopathic effect after 3 to 6 days by MTS assay. It counts as functional, organism-based.
In a further series the target is T1, Dihydrofolate reductase (Homo sapiens, UniProt P00374).
T1 sequence (P00374 whole entry): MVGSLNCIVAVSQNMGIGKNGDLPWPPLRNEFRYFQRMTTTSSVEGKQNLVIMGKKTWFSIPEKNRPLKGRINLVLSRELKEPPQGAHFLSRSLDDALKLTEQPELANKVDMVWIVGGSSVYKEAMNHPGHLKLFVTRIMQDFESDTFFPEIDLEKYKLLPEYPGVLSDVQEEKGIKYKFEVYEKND
Kind of series: Binding affinity to human recombinant DHFR using dihydrofolate as substrate after 180 secs by spectrophotometric method. An outline of the steps:
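Recombinant human DHFR (0.42 μM) in TES buffer with inhibitor, 60 μM DHF, and 120 μM NADPH added last to start the reaction. Absorbance at 340 nm was followed for 180 s. Six concentrations (1–32 μM) were run in duplicate. IC50 came from Dixon plots assuming competitive inhibition. Ki = IC50/(1+[S]/Km), with DHF Km 5 μM.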

A further series concerns Influenza A virus. Kind of series: Antiviral activity against Influenza A virus (A/Puerto Rico/8/34(H1N1)) infected in MDCK cells assessed as protection against virus-induced reduction in cell viability after 3 to 6 days by MTS assay. The series is classed as functional, organism-based. Particulars: A/Puerto Rico/8/1934(H1N1). An outline of the steps:
as §1

Series [11] can be described thus: Selectivity index, ratio of CC50 for MDCK cells to EC50 for Influenza B virus B/Ned/537/05 infected in MDCK cells. It counts as toxicity, cell-based. Particulars: dog, read-out: Ratio CC50/EC50. An outline of the steps:
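Selectivity index for influenza B in MDCK was calculated as MTS-based CC50 divided by MTS-based EC50, both measured in parallel in the same assay.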

The next series concerns MDCK. Kind of series: Cytotoxicity against MDCK cells assessed as reduction in cell viability measured after 3 to 6 days by MTS assay. The series is classed as cell-based, Canis lupus familiaris. Particulars: dog. The procedure, abridged: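 Mock-infected MDCK plates were run in parallel (FCS-free Ultra MDCK medium with TPCK-trypsin) with serial five-fold dilutions up to […], 35 °C for 3–6 days. CC50 was interpolated from semi-log dose-response curves; mean of two or three experiments.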

The test system of another series is West Nile virus. Kind of series: Antiviral activity against West Nile virus after 2 days by luminometric method. Particulars: 48 h. It counts as functional, organism-based.
In another series the test system is Hepatitis C virus. Kind of series: Antiviral activity against Hepatitis C virus after 2 days by luminometric method. It counts as functional, organism-based, Hepacivirus hominis. Particulars: 48 h.
For series [12], the system named is Human immunodeficiency virus. Description: Antiviral activity against HIV after 2 days by luminometric method. The series is classed as functional, organism-based. Particulars: Human immunodeficiency virus 1, 48 h.
The nature of series [13]: Selectivity index, ratio of CC50 for human Lunet cells to EC50 for DENV. The series is classed as toxicity. Particulars: read-out: Ratio CC50/EC50.
Another series relates to Dengue virus. Description: Antiviral activity against DENV after 2 days by luminometric method. The series is classed as functional, organism-based. Particulars: 48 h.
The nature of series [14]: Selectivity index, ratio of CC50 for human Lunet cells to EC50 for West Nile virus. Particulars: read-out: Ratio CC50/EC50. The series is classed as toxicity.
The nature of series [15]: Selectivity index, ratio of CC50 for human Lunet cells to EC50 for HIV. The series is classed as toxicity. Particulars: read-out: Ratio CC50/EC50.
The nature of series [16]: Selectivity index, ratio of CC50 for human Lunet cells to EC50 for Hepatitis C virus. It counts as toxicity. Particulars: read-out: Ratio CC50/EC50.

Structures are written as SMILES. Calls of active or inactive are those of the source. The rule behind the calls is not given here.

Consider `Cc1ccc(C(=O)N2CCC3(CC2)N=C(N)N=C(N)N3c2cccc(Cl)c2)cc1`, for which the result (in the series with Punta Toro virus; with Coxsackievirus B4; in [2]; in the series with Human respirovirus 3; in the series on Vaccinia virus; in series [3]) was inactive. For the same molecule, the result (in the series with Human alphaherpesvirus 1; with Yellow fever virus; in the series with Sindbis virus; with Human adenovirus 2; in the series on Human coronavirus 229E; in series [9]) was inactive. In addition, the outcome with Human alphaherpesvirus 2 was inactive. Also, the “Ratio EC50” value amounted to 11 with Influenza B virus [1] and 15 in series [5]. In addition, in the series with Vero, the Activity result is recorded as “Non-Toxic”. In addition, the EC50 was 290 nM in the series on Influenza B virus [4], 400 nM in series [8] and > 100 µM in the series with Influenza A virus. The MCC in series [6] was ≥ 100 µM; in series [7], ≥ 800 nM. In addition, the selectivity ratio worked out at 250 in series [10] and 62 in [11]. Also, the Ki at Dihydrofolate reductase was 640 nM. Further, in the series on MDCK, the CC50 came to 18 µM.
As to `NC1=NC2(CCN(C(=O)Nc3ccc(F)cc3)CC2)N(c2cccc(Cl)c2)C(N)=N1`, the result (with Punta Toro virus; in the series on Coxsackievirus B4; in [2]; with Human respirovirus 3; in the series with Vaccinia virus; in series [3]) was inactive. The outcome (with Human alphaherpesvirus 1; with Yellow fever virus; in the series with Sindbis virus; with Human adenovirus 2; with Human coronavirus 229E; in series [9]) was inactive. For the same molecule, the outcome with Human alphaherpesvirus 2 was inactive. Besides, the Activity entry in the series on Vero was “Non-Toxic”. Besides, the half-maximal effective concentration (EC50) in the series with Influenza B virus [4] is 190 nM; in series [8], 1800 nM; in the series with Influenza A virus, > 100 µM. In addition, the “Ratio EC50” value in series [5] is 3. The MCC in [6] is ≥ 100 µM; in [7], ≥ 160 nM. The selectivity ratio in series [10] was found to be 56; in series [11], 268. The Ki on Dihydrofolate reductase was 530 nM. Further, the CC50 in the series with MDCK was determined as 51 µM.
In the case of `Cc1cn(-c2ccc(NC(=O)Nc3ccccc3C)cc2)nn1`, the EC50 (in the series on West Nile virus; with Hepatitis C virus; in [12]; with Dengue virus) was 0.97 to 16.5 µM throughout. The selectivity ratio in series [13], in series [14], in series [15] and in series [16] was 162 throughout.
